Reference: ChEMBL document CHEMBL5715946 (Chem Biol, 2010)
The source made the active and inactive calls. No cut-off for these calls is given here.

Key:
Cardiac muscle cell = assay: Cytoprotective activity against serum deprivation-induced neonatal Wistar rat cardiomyocyte death assessed as suppression of internucleosomal cleavage of genomic DNA at 0.37 uM measured after 3 days by agarose gel electrophoresis; type: functional, cell-based; conditions: time 3.0 day
Procedure, shortened: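 Neonatal rat cardiomyocytes held with or without 0.37 μM compound in serum-free medium for 3 days. Genomic DNA then isolated and internucleosomal laddering examined by agarose gel electrophoresis.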

[1] = system: Antioxidant response element; assay: Induction of ARE-mediated HO-1 mRNA expression in MIF siRNA transfected rat H9c2 cells at 3 uM measured after 24 hrs by RT-qPCR analysis; type: cell-based
Procedure, shortened: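 H9c2 cells transfected with MIF siRNA or control siRNA (100 nM, Oligofectamine), then treated with 3 μM compound with or without 0.8 μM rMIF for 24 hr. GST Ya and HO-1 mRNA by real-time qPCR; mean ± SD, n = 3. MIF effect on drug efficacy tested by Aspin-Welch test.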

[2] = Reduction in MIF mRNA expression in rat H9c2 cells transfected with MIF siRNA at 3 uM measured after 24 hrs RT-qPCR analysis relative to control; type: functional; design: scale not given: the % may be the effect or the level left
Procedure, shortened: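 H9c2 cells transfected with 100 nM rat MIF siRNA or negative-control siRNA using Oligofectamine in Opti-MEM, then treated with 3 μM compound for 24 hr. MIF mRNA by real-time qPCR; MIF protein in cell lysate and medium by ELISA. Mean ± SD, n = 3.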

[3] = molecular target: Macrophage migration inhibitory factor (Rattus norvegicus) (UniProt P30904); assay: Inhibition of [3H]-BTZO-1 binding to recombinant rat C-terminal His-tagged MIF expressed in Escherichia coli BL21 (DE3) measured after 3 hrs by SPA
Target sequence in this assay (P30904 whole entry, looked up): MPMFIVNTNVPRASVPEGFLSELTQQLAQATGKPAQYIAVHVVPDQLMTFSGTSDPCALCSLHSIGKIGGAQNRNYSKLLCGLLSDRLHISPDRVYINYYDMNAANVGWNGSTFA

[4] = molecular target: Macrophage migration inhibitory factor (Rattus norvegicus) (UniProt P30904); assay: Induction of MIF-stimulated ARE activity in rat H9c2 cells assessed as increase in HO-1 expression at 3 uM incubated for 6 hrs by RT-qPCR analysis; type: cell-based
Target sequence in this assay (P30904 2-115 limits assumed): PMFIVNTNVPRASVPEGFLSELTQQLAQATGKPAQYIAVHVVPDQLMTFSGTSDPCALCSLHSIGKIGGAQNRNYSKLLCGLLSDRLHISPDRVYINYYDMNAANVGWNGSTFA

[5] = system: Antioxidant response element; assay: Induction of rat ARE activity expressed in rat H9c2 cells assessed as increase in ARE luciferase activity measured after 24 hrs by steady-glo luciferase Assay; type: cell-based
Procedure, shortened: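 H9c2 cells transiently transfected with pGL3-ARE-Luc or pGL3-mARE-Luc, compound exposure 24 hr, luciferase read by Steady-Glo. MEC2.0 is the concentration giving a doubling of luciferase activity. Mean ± SD, n = 4.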

[6] = Upregulation of catalase gene expression in serum-deprived neonatal Wistar rat cardiomyocyte at 0.37 uM incubated for 21 hrs by microarray analysis relative to control; type: functional, Cardiac muscle cell
Procedure, shortened: (§1)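 Primary neonatal rat cardiomyocytes, isolated by proteinase digestion with preplating to deplete nonmyocytes, cultured in serum-free medium with or without 0.37 μM compound for 21 hr. Total RNA was recovered and global expression profiled on an Affymetrix GeneChip rat genome U34A array (about 7000 known genes). Change is relative to untreated cells.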

[7] = Upregulation of 3-methylcholanthrene-inducible truncated UDP-glucuronosyl transferase gene expression in serum-deprived neonatal Wistar rat cardiomyocyte at 0.37 uM incubated for 21 hrs by microarray analysis relative to control; type: functional, Cardiac muscle cell
Procedure, shortened: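 Primary neonatal rat cardiomyocytes cultured with or without 0.37 μM compound in serum-free medium for 21 hr. Total RNA profiled on the rat genome U34A GeneChip array (about 7000 known genes).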

[8] = Upregulation of thioredoxin reductase gene expression in serum-deprived neonatal Wistar rat cardiomyocyte at 0.37 uM incubated for 21 hrs by microarray analysis relative to control; type: functional, Cardiac muscle cell; procedure, shortened: as §1
[9] = system: Antioxidant response element; assay: Induction of ARE activity in serum-deprived neonatal Wistar rat cardiomyocytes assessed as increase in GST Ya expression up to 400 nM measured after 24 hrs by Western blot analysis; type: cell-based; conditions: Cardiomyocyte
Procedure, shortened: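 Neonatal rat cardiomyocytes exposed to samples or vehicle in M-199 with 1% penicillin-streptomycin, no serum, for 24 hr. GST Ya and HO-1 mRNA measured by real-time qPCR (mean ± SD, n = 3); protein by western blot with β-actin as control.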

O=c1nc(-c2ccccn2)sc2ccccc12 [BTZO-1]
Activity (Cardiac muscle cell): Active | Activity [1]: inactive | Activity [2]: ~80% | IC50 [3]: 71 nM | Activity [4]: Active | Activity [5]: Dose-Dependent Effect | MEC2 [5]: 0.82 µM | fold change (FC) [6]: 2.3 | fold change (FC) [7]: 2.2 | fold change (FC) [8]: 2.8 | Activity [9]: Active
